Screening results: PubChem BioAssay, Johns Hopkins Ion Channel Center
An excerpt weighted towards active compounds, which were near 3.7% of everything screened.
Kir21 block – blocks the mouse Kir2.1 inward-rectifier potassium channel. P35561. HEK293-Kir2.1, FluxOR thallium flux fluorescence; active compounds read low. B-score at 10 µM. 310,000 tested, 0.85% active;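 active = fluorescence ratio B-score at or below minus 3 SD of library scores, with starting-brightness B-score within 2 SD, cut at about -4.2 in these data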;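 also: channel flux triggered by added potassium and thallium sulfate stimulus; B-score of peak minus minimum fluorescence over baseline after thallium stimulus; more negative B-score means stronger Kir2.1 block with less thallium influx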
KCNK9 block – blocks the human KCNK9 two-pore domain potassium channel; B-score at 10 µM; HEK293 KCNK9, FluxOR thallium flux fluorescence; active compounds read low; 310,000 tested, 1.2% active;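 active = ratio B-score over 3 SD below the library mean, with starting fluorescence within 5 SD of its mean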;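 also: negative B-score means less thallium flux so channel inhibition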
Target sequence (Q9NPC2 whole entry, looked up, the tested form may be a part): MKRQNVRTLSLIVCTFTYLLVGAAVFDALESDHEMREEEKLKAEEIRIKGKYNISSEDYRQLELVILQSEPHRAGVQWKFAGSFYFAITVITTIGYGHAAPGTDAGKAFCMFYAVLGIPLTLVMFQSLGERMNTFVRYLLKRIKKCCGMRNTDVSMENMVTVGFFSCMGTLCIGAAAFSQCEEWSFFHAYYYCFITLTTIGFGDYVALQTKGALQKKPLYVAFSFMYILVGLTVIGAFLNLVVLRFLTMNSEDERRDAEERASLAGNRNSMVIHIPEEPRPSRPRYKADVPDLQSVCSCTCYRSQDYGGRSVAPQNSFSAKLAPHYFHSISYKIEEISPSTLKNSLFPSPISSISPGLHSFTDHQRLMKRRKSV
KCNQ1 pot – potentiates or activates the human KCNQ1 potassium channel. P51787. CHO-K1 KCNQ1, thallium flux FluxOR fluorescence; active compounds read high. B-score at 10 µM. 310,000 tested, 0.35% active. AID 2648;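 active = fluorescence ratio B-score, a plate-corrected score, at least three library SD, with initial intensity B-score within 5 SD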
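Assay system: CHO-K1 cells stably expressing KCNQ1; Medium: assay buffer with matched DMSO; Also added: K+/Tl+ depolarizing stimulus; Dosing: single dose; Timing: dye 90 min, compound 20 min, room temperature; Measured by: kinetic FluxOR thallium fluorescence, 10-s 1-Hz baseline, 110-s post-stimulus read; Read-out: peak-minus-minimum fluorescence over initial fluorescence, negative-control normalized, B-scored.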
hERG rescue – shields human hERG channel from block by proarrhythmic agents | Q12809 | CHO-hERG, FluxOR thallium flux, dofetilide IC70 present | activation (rescue from dofetilide block), less the hit threshold, % at 10 µM | 310,000 tested, 0.51% active;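 active = activation above the mean of controls blocked by dofetilide plus 5 SD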;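 also: thallium influx through hERG after potassium depolarization seen as dye fluorescence rise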
KCNK3 block – human KCNK3 channel inhibition, primary screen; O14649; CHO-KCNK3 thallium flux, FluxOR fluorescence; active compounds read low; B-score at 10 µM; 340,000 tested, 0.84% active; AID 602410;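 active = B-score under library mean minus 4 SD, starting fluorescence ratio at most library mean plus 5 SD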;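 also: more negative B-score means stronger inhibition of thallium flux through KCNK3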
KCNQ1 inh – inhibitors of human KCNQ1 potassium channel. AID 2642. B-score at 10 µM. 310,000 tested, 1.3% active. CHO-K1 KCNQ1, FluxOR thallium flux fluorescence; active compounds read high;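 active = compounds whose thallium flux B-score, printed positive for inhibition, exceeds three library SD while starting fluorescence stays within three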;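 also: channel opened by potassium depolarization with thallium stimulus after 20 min compound exposure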
* hit, by the source's call; i = inactive; . = not tested or not shown.

SMILES | Kir21 block | KCNK9 block | KCNQ1 pot | hERG rescue | KCNK3 block | KCNQ1 inh
COc1ccc(C2c3ccc4ccccc4c3Oc3ncn(CCN(C)C)c(=N)c32)cc1 (stereo not drawn) | -4.3* | i | i | -20 | i | i
CC(C)C(c1nnnn1Cc1ccco1)N1CCN(c2cccc(Cl)c2)CC1 (stereo not drawn) | 0.02 | -8* | i | -4 | i | i
O=C(NCc1ccc(F)cc1)C(=O)Nc1nc(C23CC4CC(CC(C4)C2)C3)cs1 | -0.66 | i | i | 4.9* | i | i
CN(C)c1ccc(CNc2ccccn2)cc1 | 0.16 | i | i | -4 | i | i
CCOC(=O)C(C)Sc1nc2c(cnn2-c2ccc(F)cc2)c(=O)[nH]1 (stereo not drawn) | -2.6 | i | i | -14 | i | i
COc1ccc(CNC(=O)CCNC(=O)c2ccc(C(C)(C)C)cc2)cc1OC | . | . | . | . | i | .
CC(=O)Nc1ccc(NC(=O)C2CCCN(c3nnc(-n4cccc4)s3)C2)cc1 (stereo not drawn) | -4.6* | i | i | 0 | i | i
Cc1c(C(=O)NCCN2CCOCC2)oc2ccccc12 | -1.4 | i | i | 48* | i | i
CC1(C(=O)Nc2cccc(-n3cnnn3)c2)Cc2ccccc2C(=O)O1 (stereo not drawn) | . | . | . | . | i | .
CC(C(=O)Nc1ccccc1Oc1ccccc1)c1ccccc1 (stereo not drawn) | -5* | i | i | 3 | i | i
Cc1ccc(NC(=O)c2ccc3c(c2)CCN3S(C)(=O)=O)c(C)c1 | -0.6 | i | i | 5.3* | i | i
CCOC(=O)c1c(CN(C)C)n(-c2ccc(C)cc2)c2cc(Br)c(O)cc12 | -0.28 | i | i | -9 | i | i
Cc1ccc(OCCCCNC2CCCC(C)C2C)c(C)c1 (stereo not drawn) | -7.4* | i | i | -6 | i | 6*
Cc1sc2ncnc(NC3CCN(Cc4ccccc4)CC3)c2c1C | -5.5* | i | i | -28 | i | i
CC(=O)NCCNc1ccc([N+](=O)[O-])cc1C#N | 0.86 | i | i | 5.8* | i | i
O=C(Nc1ccccc1N1CCCCC1)c1ccc(F)cc1 | -0.01 | i | i | -3 | i | i
CCOc1ccc(NC(=S)N(CCc2c(C)[nH]c3ccccc23)Cc2cccnc2)cc1 | 1.1 | i | i | -19 | i | i
CC(=O)N/C(=C/c1ccc2c(c1)OCO2)C(=O)Nc1ccccc1 | 0 | i | i | -3 | i | i
CCOC(=O)c1cc2sccc2n1CC(=O)N1CCCC1 | 0.48 | i | i | -10 | i | i
S=c1nn[nH]n1C12CC3CC(CC(C3)C1)C2 | 0.83 | i | 9* | 14* | i | i
Cc1ccc(/C(O)=C/C(=O)C(=O)NC23CC4CC(CC(C4)C2)C3)cc1 | -0.1 | i | 15* | 8.5* | i | i
CN1C2CCC1/C(=C\c1ccc(F)cc1)C(=O)/C2=C/c1ccc(F)cc1 | 0.36 | i | i | -4 | i | i
Cc1ccc(CN(C(=O)C(F)(F)F)C(C(=O)NC2CCCCC2)c2ccco2)cc1 (stereo not drawn) | -0.23 | i | i | -5 | i | i
OCCN1CCN(CCCN2c3ccccc3Sc3ccc(Cl)cc32)CC1 | -5.6* | i | i | -15 | i | i
CC(C)(C)N1CC23C=CC(C[C@@H]2C1=O)O3 (stereo partly drawn) | -1.2 | i | i | -10 | i | i
SMILES | Kir21 block | KCNK9 block | KCNQ1 pot | hERG rescue | KCNK3 block | KCNQ1 inh
C/C=C/c1ccc(OCCNCc2ccccc2)c(OC)c1 | -0.65 | i | i | -10 | i | i
Cn1c(O)c(N=Nc2nc(-c3ccccc3)cs2)c2ccccc21 | 1.4 | i | 60* | 35* | i | i
COCCNC(=O)C(c1ccc(C)o1)N(Cc1ccc(OC)cc1)C(=O)Cn1nnc2ccccc21 (stereo not drawn) | 0.22 | i | i | 6.5* | i | i
CC1(C)Cc2c(ccc3ccccc23)C(=O)N1 | 0.88 | i | i | -15 | i | i
COc1ccc(C2c3ccc4ccccc4c3Oc3ncn(CCCO)c(=N)c32)cc1 (stereo not drawn) | -2.9 | i | i | -20 | i | i
CN1CCCN(C(=O)c2cc(-c3ccc(Cl)c(Cl)c3Cl)nc3ccccc23)CC1 | -4.8* | i | i | -13 | i | i
